Published values of several laboratories.
Compare with care: the assays were run in different laboratories.
Read-out: cell growth or viability

S=C([S][Au-][P+](CCCCCC[P+]([Au-][S]C(=S)n1cccn1)(c1ccccc1)c1ccccc1)(c1ccccc1)c1ccccc1)n1cccn1  GI50 (HCC 2998): 759 nM
CC(C)C[C@H](NC(=O)[C@H](Cc1ccccc1)NC(=O)c1cnccn1)B(O)O  IC50 (OCI-AML-5; ATP luminescence): 18 nM
COc1ccc(-c2ccc(-c3ccc(C(=N)N)nc3)s2)cc1  GI50 (SNB-75; SRB): 1550 nM
Cc1cc(C)n(C(=S)[S][Au][PH](CCCCCC[PH]([Au][S]C(=S)n2nc(C)cc2C)(c2ccccc2)c2ccccc2)(c2ccccc2)c2ccccc2)n1  GI50 (HCC 2998): 252 nM
Cc1ccc(C)c(COc2cc(NC(=O)c3ccc4c(c3)OCO4)ccc2N(C)S(C)(=O)=O)c1  GI50 (HCC 2998; SRB; 48 h): 120 nM
COc1cc(-c2cn(-c3ccccc3)nn2)cc(OC)c1OC  CC50 (CCRF-CEM; 48 h): 34600 nM
O=C1Nc2ccccc2C1=NNc1nnc2n1N=C(c1ccccc1)CS2  inhibition (SNB-75; SRB; 10 µM): 35%
COc1cc(-c2ccc(-c3ccc(C(=N)N)nc3)s2)cc(OC)c1OC  GI50 (SNB-75; SRB): 1500 nM
Oc1ccc(Nc2nc(-c3ccc(Cl)cc3)cs2)cc1  IC50 (A375M; MTS; 24 h): > 100000 nM
COc1cc(OC)cc(-c2cn(-c3cc(=O)oc4ccc(Br)cc34)nn2)c1  CC50 (CCRF-CEM; 48 h): 10500 nM
COc1ccc(C2=Nn3c(NN=C4C(=O)Nc5ccc(OC)cc54)nnc3SC2)cc1  inhibition (UACC-257; SRB; 10 µM): 20%
COc1cccc(Oc2ccccc2NC(=O)CNC(=O)c2cccc3ccccc23)c1  GI50 (HCC 2998; SRB; 48 h): 1260 nM
